A selection: hits, their analogues and other compounds. The true share with any hit is near 2.3%.
PRMT1 FP inh – inhibitors of human PRMT1; Q99873; recombinant PRMT1, activity-based probe fluorescence polarization; AID 652257; hit rate 1.3% among 370,000; inhibition, % at 2.79 µM;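 active = inhibition above about 21% made by adding two undisclosed values, limit read from the data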
Fam108B counter – Fam108B inhibition, counter-screen for RBBP9 inhibitors | hit rate 0.33% among 300,000 | inhibition, % at 9.51 µM | AID 1947 | recombinant Fam108B, FP-Rh probe fluorescence polarization;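 active = inhibition above the screen mean inhibition plus 3 SD, computed separately per campaign, cut at about 18% in these data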;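 note: inhibitors lower polarization as less probe binds the enzyme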
GSTO1 counter – GSTO1 inhibition, counter-screen for RBBP9 inhibitors | P78417 | recombinant GSTO1, activity-based probe fluorescence polarization | inhibition, % at 5.96 µM | hit rate 1.1% among 300,000;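 active = inhibition above the campaign mean inhibition plus 3 SD, cut at about 35% in these data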;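 note: 0% = GSTO1-1 with DMSO and 100% = wells lacking GSTO1-1 enzyme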
PME-1 primary – PME-1 (human) inhibition; Q9Y570; recombinant PME-1, FP-Rh probe fluorescence polarization; inhibition, % at 5.9 µM; hit rate 0.53% among 320,000; AID 2130;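 active = inhibition above the campaign mean of all compounds plus 3 SD, cut at about 26% in these data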;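 note: competitive labeling of PME-1 active site by serine hydrolase directed probe; 0% = PME-1 with DMSO and 100% = wells lacking PME-1 enzyme; inhibitors block probe labeling so polarization falls and inhibition rises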
Target sequence (Q9Y570 whole entry, looked up): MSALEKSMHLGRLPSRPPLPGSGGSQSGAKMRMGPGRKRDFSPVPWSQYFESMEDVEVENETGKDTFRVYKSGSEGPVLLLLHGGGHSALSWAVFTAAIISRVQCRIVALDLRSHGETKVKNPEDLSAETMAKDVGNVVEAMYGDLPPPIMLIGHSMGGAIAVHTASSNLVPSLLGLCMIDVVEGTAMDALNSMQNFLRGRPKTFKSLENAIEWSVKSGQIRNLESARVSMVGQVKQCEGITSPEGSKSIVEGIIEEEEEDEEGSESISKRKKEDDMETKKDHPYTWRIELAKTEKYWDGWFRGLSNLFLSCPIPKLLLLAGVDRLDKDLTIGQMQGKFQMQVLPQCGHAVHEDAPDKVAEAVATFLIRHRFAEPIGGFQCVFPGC
PAD4 FP inh – blocks human protein arginine deiminase 4; Q9UM07; recombinant PAD4, RCA probe fluorescence polarization; inhibition, % at 6.36 µM; hit rate 0.41% among 330,000;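 active = percent inhibition above a cutoff equal to the mean of all tested compounds plus 3 SD, cut at about 15% in these data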;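 note: 0% = PAD4 with RCA probe and DMSO and 100% = probe without PAD4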
RBBP9 inh – blocks human serine hydrolase RBBP9. O75884. recombinant RBBP9, FP-Rh probe fluorescence polarization. inhibition, % at 7.94 µM. hit rate 0.2% among 220,000. AID 1515;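 active = inhibition above the campaign mean of all tested compounds plus 3 SD, cut at about 14% in these data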;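 note: plate controls were DMSO wells with RBBP9 for no effect and wells lacking RBBP9 protein for full effect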
Target sequence (O75884 whole entry, looked up): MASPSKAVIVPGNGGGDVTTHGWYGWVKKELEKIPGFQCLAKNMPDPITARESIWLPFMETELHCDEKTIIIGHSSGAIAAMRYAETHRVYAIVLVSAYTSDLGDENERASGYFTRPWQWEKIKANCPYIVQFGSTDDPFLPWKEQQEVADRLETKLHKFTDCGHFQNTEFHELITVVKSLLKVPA
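Controls: DMSO-treated enzyme wells and wells lacking RBBP9 | Material: RBBP9 protein | Technique: Fluorescence polarization | Replication: Single well per compound, no replicates | Buffer or medium: Tris-NaCl-Pluronic buffer, pH 8.0 | Timing: 30 min compound preincubation, 45 min probe labeling, 25 °C | Read-out basis: Percent inhibition from mP, scaled between DMSO and no-protein wells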
The depositor's hits bear a star; x = no result given.

SMILES	PRMT1 FP inh	Fam108B counter	GSTO1 counter	PME-1 primary	PAD4 FP inh	RBBP9 inh
CC(=O)[C@@H]1[C@@H]2C(=O)N(C3CCCCC3)C(=O)[C@@H]2C2c3ccccc3C=CN21 (some centres undefined)	x	4.0	21.9	-2.3	-9.3	-5.2
Cc1nnc(NC(=O)CSc2nc3ccccc3o2)s1	-0.6	-1.0	37.4*	1.2	2.8	-3.3
COCCCNC(=O)c1cc2cc(Br)ccc2oc1=O	1.9	9.0	-3.7	4.8	1.6	-10.0
COc1ccc(-c2noc(CCC(=O)N3CCC(C)CC3)n2)cc1	-1.6	1.1	-1.7	2.4	3.5	-1.8
COc1ccc(C(NC(=O)/C=C/c2ccco2)c2ccc(OC)c(OC)c2)cc1 (centres undefined)	24.5*	-4.0	-8.3	-12.2	1.3	-6.1
CSc1ccccc1NC(=O)COC(=O)c1ccccc1O	11.0	0.5	3.8	-0.1	-2.8	2.5
Cc1ccc(CNC(=O)c2cn(C)c(=O)c3c2c2ccccc2n3C)o1	22.4*	6.2	3.4	1.9	-3.1	-2.8
Cc1ccc(CCNc2ccc3ccccc3c2)cn1	22.6*	5.7	2.2	0.3	-6.7	5.5
O=C(CSc1nnc(CNC(=O)c2ccco2)o1)Nc1ccccc1	-2.1	-2.4	-2.0	-1.1	-8.1	-6.2
COc1cccc(/C=N/NC(N)=S)c1OCc1cccc(Cl)c1	7.3	-3.0	-1.5	-3.8	-0.7	-5.7
Cc1cc(NC(=S)Nc2ccc(C)c(Cl)c2)n[nH]1	24.1*	1.0	3.2	14.9	3.5	-0.6
COc1cccc2c1C(=O)C=C(C)C2=O	6.1	0.3	39.9*	4.0	-6.2	-6.9
COc1ccc2nc(N3C(=O)C(O)=C(C(=O)c4ccco4)C3c3ccccc3OC)sc2c1 (centres undefined)	-0.4	0.0	-11.5	-7.7	-4.4	x
CCn1c(O)c(C=NCc2ccccc2)sc1=S	1.9	3.7	-9.4	6.1	1.4	1.4
O=C(CSC1=NCCS1)Nc1ccnc2ccccc12	23.5*	-1.2	7.7	-7.1	2.5	-1.6
CC(C)c1nnc(NC(=O)c2cccc(NC(=O)C(F)(F)F)c2)s1	21.9*	3.4	7.3	1.7	-2.5	-0.6
CC(C)(C)NC(=O)CN(C(=O)c1ccc(CN2CCOCC2)o1)c1ccc2c(c1)OCCO2	3.2	3.4	2.4	3.7	-2.3	-6.7
Cc1c(Cl)c([N+](=O)[O-])nn1CCCC(=O)Nc1cccc(Cl)c1Cl	1.8	8.4	0.1	9.7	4.2	-0.9
CCn1c(=O)c2cc(C(=O)Nc3ccc(OC)cc3OC)sc2c2ccccc21	-2.3	-0.9	-0.4	31.9*	-3.9	-8.9
Cc1cc(N2CCN(CC(C)(C)O)C[C@@H]2C)ccc1N1CCN(Cc2ccccc2)[C@@H](C)C1	8.9	x	x	x	x	x
CC1(C)Cc2c(c(=S)nc(-c3ccccc3)n2CCOCCO)CO1	21.9*	4.4	5.2	0.7	-2.0	-11.2
O=C1C=C(O)C(n2cncn2)C(c2cc(F)ccc2F)C1 (centres undefined)	-1.8	3.4	-4.4	5.7	1.0	-11.7
O=C(O)/C=C1\NC(=O)c2ccccc21	-1.3	1.5	3.3	1.6	-4.8	0.6
CCCCc1ccc(-n2c(Cc3cccs3)n[nH]c2=S)cc1	21.4*	2.8	1.4	1.3	-2.4	-1.4
CCCCCCc1c(O)c2ccccc2[nH]c1=O	3.0	3.0	-1.9	-0.2	1.8	-4.8
SMILES	PRMT1 FP inh	Fam108B counter	GSTO1 counter	PME-1 primary	PAD4 FP inh	RBBP9 inh
COc1ccc(-c2csc3nc(C(C)(C)C)oc(=O)c23)cc1OC	-0.7	-0.9	4.8	10.9	-4.2	-7.1
CC1CCCN(C(=O)c2ccc3ncsc3c2)C1 (centres undefined)	24.5*	x	x	x	x	x
COc1ccc(-c2nn(-c3ccccc3)cc2/C=C2/SC(=S)N(CCC(=O)O)C2=O)cc1	2.7	0.5	-11.7	3.5	-0.1	x
O=C(O)CNC(=S)N(Cc1ccccc1Cl)C1CCCCC1	4.4	2.3	-0.8	3.0	-1.8	1.6
COc1ccc(CN2C(=O)Cc3c2nc(N)c2c(N)nc(N4CCCCC4)c(C#N)c32)cc1	x	1.8	47.6*	-2.2	-30.0	-4.6
CCn1c(SCC(=O)NNC(=S)Nc2ccc(C)cc2)nnc1-c1ccc(Cl)cc1	-6.2	2.3	35.1*	-0.9	-7.0	-6.8
Cc1ccc(NC(=O)CS(=O)CC(=O)N2CCN(C3CCCC3)CC2)cc1 (centres undefined)	10.1	-1.8	3.5	1.0	-7.4	x
O=C(CN1CCCN(Cc2ccc(F)cc2)S1(=O)=O)NC1CCCC1	-1.6	0.8	7.3	7.5	1.0	x
COc1ccc(CCNc2oc(Cc3cccc4ccccc34)nc2C#N)cc1OC	-2.5	-1.6	-7.5	-5.4	0.2	-4.4
CN1CCc2c(sc3c2C(=O)NC(c2ccccc2)N3)C1 (centres undefined)	9.4	-4.2	0.4	-5.0	1.8	-7.0
O=C(OCC(=O)N1CCN(c2ccccc2)CC1)c1ccc2ncsc2c1	23.2*	2.5	1.6	-0.5	2.1	0.1
Cc1cc(C)c(C#N)c(SCc2c(F)cccc2[N+](=O)[O-])n1	-2.0	4.4	-3.4	-1.6	1.4	-6.9
CCn1c(C(O)c2ccccc2)nc2ccccc21 (centres undefined)	-0.8	0.5	9.2	3.3	3.0	-9.6
O=C(c1cccs1)N1CCC(c2nc3c(nnn3Cc3ccccc3Cl)c(=O)[nH]2)CC1	-1.1	-0.7	-1.6	28.1*	-3.3	x
CCc1ccc(C(=O)CSc2ncn[nH]2)cc1	23.4*	3.7	13.9	3.3	0.2	-7.6
Cc1ccc(-n2ccnc(SCC(=O)NC3CCCC3)c2=O)cc1Cl	14.8	-4.4	16.5	-2.1	-2.3	x
CCOc1ccccc1CNC(=O)c1ccc2c(c1)N(CC)CCS2	22.7*	3.1	0.2	4.2	0.9	x
O=C(CN1CCN(c2ccc(O)cc2)CC1)Nc1ccc2c(c1)OCCO2	24.1*	0.2	29.0	-1.1	-1.6	0.4
O=[N+]([O-])c1ccc(Sc2ccccn2)nc1	3.2	-0.1	7.0	0.6	-4.1	-1.0
CC(=O)Nc1sc(N/N=C\c2ccc(O)cc2)nc1-c1cccs1	22.8*	5.5	15.7	0.9	-3.5	-2.9
N#CCNC1CC(=O)N(c2ccc(F)cc2)C1=O (centres undefined)	22.2*	1.8	1.3	-2.1	0.5	x
CC1C/C(=C/c2cccs2)C(=O)/C(=C/c2cccs2)C1 (centres undefined)	22.3*	-5.9	7.7	3.9	-5.7	-6.0
Nc1ccn([C@@H]2O[C@H](C(=O)N[C@H](Cc3ccccc3)C(=O)Nc3ccc4scnc4c3)[C@@H](O)[C@H]2O)c(=O)n1	21.2*	x	x	x	x	x
O=C(NNC(=O)c1cc2cc(Br)ccc2oc1=O)c1ccc(O)cc1O	3.0	1.1	7.9	34.3*	2.8	-4.5

Assay outcomes as filed in PubChem BioAssay.
